Results from the RNAGym collection of RNA variant scans (doi:10.1126/science.aae0568).
Variants at the floor of the assay were thinned out.

B1: tRNA (parent)
chain: GUUCCGUUGGCGUAAUGGUAACGCGUCUCCCUCCUAAGGAGAAGACUGCGGGUUCGAGUCCCGUACGGAACG

Variants of: B1
Experiment: yeast fitness relative to wild type (ratio to wild type); higher = fitter; tRNA-Arg(CCU), competitive growth, 37 C, YPD
Method in brief: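 Variants of the tRNA-Arg(CCU) gene were chemically synthesised with a 3% per-site mutation rate across 69 sites and placed at the native genomic locus in Saccharomyces cerevisiae. Six parallel replicates of the pooled strains were competed in YPD at 37°C for 24 hours, and gene amplicons from the start and end populations were read by 100-nucleotide paired-end sequencing. Darwinian fitness relative to wild type was derived from changes in genotype frequencies. Genotypes required ≥ 100 starting reads, and estimates < 0.5 were set to 0.5.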

| Variant | yeast fitness |
| --- | --- |
| C5G A21G C62U | 0.677 |
| C5G A21G U26C C27G G48C G67A | 0.531 |
| C5G A21G U28C U32C A65U G68A | ≤ 0.5 |
| C5G A21G U32C | 0.63 |
| C5G A21G U32C C62U A65U G68A | ≤ 0.5 |
| C5G A21G U59A A69C A70C | ≤ 0.5 |
| C5G A21G U64C | 0.723 |
| C5G A21U C29A | 0.631 |
| C5G A21U C29U A37U A43G C66G | ≤ 0.5 |
| C5G A21U C33U G50A | 0.835 |
| C5G A21U C49U | ≤ 0.5 |
| C5G A21U C55U | 0.6 |
| C5G A36C | 0.772 |
| C5G A36C G41C | ≤ 0.5 |
| C5G A36G | 1.01 |
| C5G A36G A40C | 0.683 |
| C5G A36G A43U A69C | 0.655 |
| C5G A36G A45G G51C C61A | ≤ 0.5 |
| C5G A36G G68C | 0.596 |
| C5G A36G G68U | 0.525 |
| C5G A36U | 0.583 |

| Variant | yeast fitness |
| --- | --- |
| C5G A36U C61U A65C G67A G68A | ≤ 0.5 |
| C5G A36U C62U | ≤ 0.5 |
| C5G A36U G52C G67U A69U | ≤ 0.5 |
| C5G A36U G67A | 0.571 |
| C5G A36U U54C | ≤ 0.5 |
| C5G A37C | 0.731 |
| C5G A37C A69C | 0.511 |
| C5G A37C C61U | ≤ 0.5 |
| C5G A37C G38A | 0.562 |
| C5G A37C G38A C60G | ≤ 0.5 |
| C5G A37C G51A U53C C62A | ≤ 0.5 |
| C5G A37C G51C A57G | 0.598 |
| C5G A37G C46G A57G | ≤ 0.5 |
| C5G A37G C46G C61A | ≤ 0.5 |
| C5G A37G G41C | ≤ 0.5 |
| C5G A37U | 0.726 |
| C5G A37U A43C A65U | ≤ 0.5 |
| C5G A37U C46U A69C | ≤ 0.5 |
| C5G A37U C49G | ≤ 0.5 |
| C5G A37U G67A | ≤ 0.5 |
| C5G A40C A70G | 0.543 |

| Variant | yeast fitness |
| --- | --- |
| C5G A40C G52A C62U | ≤ 0.5 |
| C5G A40C U53G C60A | ≤ 0.5 |
| C5G A40C U59A | ≤ 0.5 |
| C5G A40G A57G | ≤ 0.5 |
| C5G A40G U54A | 0.579 |
| C5G A40U C62U | ≤ 0.5 |
| C5G A40U G44A C61A | 0.567 |
| C5G A40U G58C | 0.732 |
| C5G A42C G48A | 0.587 |
| C5G A42C G68U | 0.593 |
| C5G A42G A69C | 0.568 |
| C5G A42G A70C | 0.805 |
| C5G A42G C60G C61G | 0.669 |
| C5G A42G C61A G63C | ≤ 0.5 |
| C5G A42G U54A | 0.639 |
| C5G A42U G67A | 0.532 |
| C5G A43C G48C U64C | ≤ 0.5 |
| C5G A43G | 0.746 |
| C5G A43G A69U | 0.762 |
| C5G A43G G56A C61G C62A | ≤ 0.5 |
| C5G A43U A65C | 0.557 |

| Variant | yeast fitness |
| --- | --- |
| C5G A43U A69U | 0.62 |
| C5G A43U G48C | 0.602 |
| C5G A45C | 0.85 |
| C5G A45C A70C | 0.725 |
| C5G A45C C46U | 0.643 |
| C5G A45C C66G | ≤ 0.5 |
| C5G A45G A69U | 0.688 |
| C5G A45U C61U C66U | ≤ 0.5 |
| C5G A57G | 0.882 |
| C5G A57G C66A | 0.564 |
| C5G A57U | 0.735 |
| C5G A65G | 1 |
| C5G A69C | 0.932 |
| C5G A69C A70G | 0.692 |
| C5G A69G | 0.902 |
| C5G A69U | 0.894 |
| C5G A70G | 0.848 |
| C5G C11A | 0.609 |
| C5G C11A A14G G25C C29G A70G | ≤ 0.5 |
| C5G C11A A14G G25C C29G C60U | ≤ 0.5 |
| C5G C11A A14G G25C U28C C29G | ≤ 0.5 |
